Source: ChEMBL document CHEMBL1130340, “Semisynthetic derivatives of purpuromycin as potential topical agents for vaginal infections” (1997)
Values after ≈ are worked out from the molar mass of the structure shown.

Legend:
Streptococcus pneumoniae = experiment: In vitro antimicrobial activity against Streptococcus pneumoniae L44; format: functional
Summary of the method: (§1)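 Streptococci: broth microdilution MIC in Todd Hewitt broth; inoculum about 10^4 cfu/mL; 37 °C, 20–24 h.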

[1] = tested on: Staphylococcus epidermidis; experiment: In vitro antimicrobial activity against Staphylococcus epidermidis ATCC 12228; format: functional
Summary of the method: (§2)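 Broth microdilution MIC in Oxoid Iso-Sensitest broth; inoculum about 10^4 cfu/mL; 37 °C for 20–24 h.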

Neisseria gonorrhoeae = experiment: In vitro antimicrobial activity against Neisseria gonorrhoeae L997; format: functional
Summary of the method: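 Broth microdilution MIC in GC Base broth plus 1% (v/v) IsoVitaleX; inoculum about 10^4 cfu/mL; 37 °C.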

Proteus vulgaris = experiment: In vitro antimicrobial activity against Proteus vulgaris ATCC881; format: functional; summary of the method: as §2
[2] = tested on: Staphylococcus haemolyticus; experiment: In vitro antimicrobial activity against Staphylococcus haemolyticus L602; format: functional; summary of the method: as §2
Pseudomonas aeruginosa = experiment: In vitro antimicrobial activity against Pseudomonas aeruginosa ATCC 10145; format: functional; summary of the method: as §2
Escherichia coli = experiment: In vitro antimicrobial activity against Escherichia coli L47; format: functional; summary of the method: as §2
Haemophilus influenzae = experiment: In vitro antimicrobial activity against Haemophilus influenza ATCC 19418; format: functional
Summary of the method: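 Broth microdilution MIC in Brain Heart Infusion broth plus 1% (v/v) supplement C; inoculum about 10^4 cfu/mL; 37 °C.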

Staphylococcus aureus [3] = experiment: In vitro antimicrobial activity against Staphylococcus aureus L1 65 30% bovine serum; format: functional
Summary of the method: (§3)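 Broth microdilution MIC against S. aureus L165 in Iso-Sensitest broth, 37 °C, 20–24 h.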

Enterococcus faecalis = experiment: In vitro antimicrobial activity against Enterococcus faecalis ATCC 7080; format: functional; summary of the method: as §2
Candida albicans [4] = experiment: In vitro antimicrobial activity against Candida albicans L145; format: functional
Summary of the method: (§4)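 Candida: broth microdilution MIC in phosphate-buffered Yeast Nitrogen Base broth with glucose (1% w/v) and L-asparagine (0.15% w/v); inoculum about 10^4 cfu/mL; 37 °C, 20–24 h.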

Staphylococcus aureus [5] = experiment: In vitro antimicrobial activity against Staphylococcus aureus L165; format: functional; summary of the method: as §2
Cutibacterium acnes = experiment: In vitro antimicrobial activity against Propionibacterium acnes ATCC 6919; format: functional
Summary of the method: (§5)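 Anaerobe MIC by broth microdilution in Wilkins-Chalgren broth; inoculum 5 × 10^5 cfu/mL; 37 °C.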

Staphylococcus aureus [6] = experiment: In viro antimicrobial activity against Staphylococcus aureus L165 10 x e+6 cfu/ml; format: functional; summary of the method: as §3
Streptococcus pyogenes = experiment: In vitro antimicrobial activity against Streptococcus pyogenes L49; format: functional; summary of the method: as §1
Bacteroides fragilis = experiment: In vitro antimicrobial activity against Bacteroides fragilis ATCC 25285; format: functional; summary of the method: as §5
Staphylococcus aureus [7] = experiment: In vitro antimicrobial activity against Staphylococcus aureus L165 30% bovine serum; format: functional; summary of the method: as §3
Trichophyton benhamiae = experiment: In vitro antimicrobial activity against Trichophyton mentagrophytes L364; format: functional, Arthroderma benhamiae
Summary of the method: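 Broth microdilution MIC in YM broth; inoculum 1% (v/v) suspension of mycelia and conidia; 30 °C for 72 h.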

Candida albicans [8] = experiment: Candida albicans L145; format: functional; summary of the method: as §4
Candida [9] = experiment: Minimum inhibition concentration for 50% inhibition against Candida species; format: functional; summary of the method: as §4
Gardnerella vaginalis [10] = experiment: In vitro antimicrobial activity against Gardnerella vaginalis (MIC90); format: functional
Summary of the method: (§6)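 Agar dilution MIC in Casman medium with 5% (v/v) whole and 0.15% (v/v) lysed rabbit blood; inoculum about 10^5 cfu; 48 h at 37 °C under N2-CO2-H2 (80:10:10).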

Candida albicans [11] = experiment: In vitro antimicrobial activity against Candida albicans (24); format: functional; summary of the method: as §4
Candida [12] = experiment: Minimum inhibition concentration for 90% inhibition against Candida species; format: functional; summary of the method: as §4
Trichomonas vaginalis [13] = experiment: In vitro antimicrobial activity against Trichomonas vaginalis; format: functional
Summary of the method: (§7)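 Broth microdilution in Trichomonas Culture Medium Base plus 10% horse serum; about 10^5 cells/mL; 48 h at 37 °C under N2-CO2-H2; MIC read by microscopy for viable (motile) protozoa.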

Gardnerella vaginalis [14] = experiment: In vitro antimicrobial activity against Gardnerella vaginalis (MIC50); format: functional; summary of the method: as §6
Nakaseomyces glabratus = experiment: In vitro antimicrobial activity against Candida glabrata (1)1; format: functional; summary of the method: as §4
Candida tropicalis = experiment: In vitro antimicrobial activity against Candida tropicalis (2); format: functional; summary of the method: as §4
Trichomonas vaginalis [15] = experiment: Antimicrobial activity against Trichomonas vaginalis; format: functional; summary of the method: as §7

SMILES | MIC (Streptococcus pneumoniae) [µg/mL] | MIC [1] [µg/mL] | MIC (Neisseria gonorrhoeae) [µg/mL] | MIC (Proteus vulgaris) [µg/mL] | MIC [2] [µg/mL] | MIC (Pseudomonas aeruginosa) [µg/mL] | MIC (Escherichia coli) [µg/mL] | MIC (Haemophilus influenzae) [µg/mL] | MIC (Staphylococcus aureus [3]) [µg/mL] | MIC (Enterococcus faecalis) [µg/mL] | MIC (Candida albicans [4]) [µg/mL] | MIC (Staphylococcus aureus [5]) [µg/mL] | MIC (Cutibacterium acnes) [µg/mL] | MIC (Staphylococcus aureus [6]) [µg/mL] | MIC (Streptococcus pyogenes) [µg/mL] | MIC (Bacteroides fragilis) [µg/mL] | also measured
COC(=O)c1cc2cc3c(c(O)c2c(=O)o1)OC1(CC2=C(O1)C(=O)c1c(O)c(NCC(F)(F)F)cc(O)c1C2=O)CC3O (centres undefined) | 0.06 (≈ 0.0991 µM) | 0.016 (≈ 0.0264 µM) | 0.06 (≈ 0.0991 µM) | > 128 | 0.016 (≈ 0.0264 µM) | > 128 | > 128 | 0.06 (≈ 0.0991 µM) | 2 (≈ 3.3 µM) | 0.03 (≈ 0.0496 µM) | 8 (≈ 13.2 µM) | 0.016 (≈ 0.0264 µM) | 0.008 (≈ 0.0132 µM) | 0.03 (≈ 0.0496 µM) | 0.13 (≈ 0.215 µM) | 0.06 (≈ 0.0991 µM) | –
COC(=O)c1cc2cc3c(c(O)c2c(=O)o1)OC1(CC2=C(O1)C(=O)c1c(O)c(NCCNC(=O)OC(C)(C)C)cc(O)c1C2=O)CC3O (centres undefined) | 0.06 (≈ 0.09 µM) | 0.06 (≈ 0.09 µM) | 0.13 (≈ 0.195 µM) | > 128 | 0.06 (≈ 0.09 µM) | > 128 | > 128 | 1 (≈ 1.5 µM) | 2 (≈ 3 µM) | 0.13 (≈ 0.195 µM) | > 128 | 0.13 (≈ 0.195 µM) | 0.016 (≈ 0.024 µM) | 0.13 (≈ 0.195 µM) | 0.13 (≈ 0.195 µM) | 0.5 (≈ 0.75 µM) | –
COC(=O)c1cc2cc3c(c(O)c2c(=O)o1)OC1(CC2=C(O1)C(=O)c1c(O)c(NCCN(C)C)cc(O)c1C2=O)CC3O (centres undefined) | 0.06 (≈ 0.101 µM) | – | – | 128 (≈ 215 µM) | 0.5 (≈ 0.841 µM) | 128 (≈ 215 µM) | 16 (≈ 26.9 µM) | – | – | – | 64 (≈ 108 µM) | 0.13 (≈ 0.219 µM) | 0.06 (≈ 0.101 µM) | 0.13 (≈ 0.219 µM) | – | 0.5 (≈ 0.841 µM) | MIC (Staphylococcus aureus [7]): 0.25 µg/mL (≈ 0.421 µM); MIC (Trichophyton benhamiae): 128 µg/mL (≈ 215 µM)
COC(=O)c1cc2cc3c(c(O)c2c(=O)o1)OC1(CC2=C(O1)C(=O)c1c(O)c(NCCO)cc(O)c1C2=O)CC3O (centres undefined) | 0.016 (≈ 0.0282 µM) | 0.06 (≈ 0.106 µM) | 0.03 (≈ 0.0529 µM) | > 128 | 0.13 (≈ 0.229 µM) | > 128 | > 128 | 0.06 (≈ 0.106 µM) | 1 (≈ 1.76 µM) | 0.06 (≈ 0.106 µM) | – | 0.06 (≈ 0.106 µM) | 0.004 (≈ 0.00705 µM) | 0.13 (≈ 0.229 µM) | 0.03 (≈ 0.0529 µM) | 0.13 (≈ 0.229 µM) | MIC (Candida albicans [8]): > 128 µg/mL
CNc1cc(O)c2c(c1O)C(=O)C1=C(CC3(CC(O)c4cc5cc(C(=O)OC)oc(=O)c5c(O)c4O3)O1)C2=O (centres undefined) | 0.016 (≈ 0.0298 µM) | 0.008 (≈ 0.0149 µM) | 0.06 (≈ 0.112 µM) | > 128 | 0.016 (≈ 0.0298 µM) | > 128 | > 128 | 0.13 (≈ 0.242 µM) | 0.25 (≈ 0.465 µM) | 0.03 (≈ 0.0558 µM) | 2 (≈ 3.72 µM) | 0.016 (≈ 0.0298 µM) | 0.008 (≈ 0.0149 µM) | 0.06 (≈ 0.112 µM) | 0.03 (≈ 0.0558 µM) | 0.03 (≈ 0.0558 µM) | MIC50 (Candida [9]): 2 µg/mL (≈ 3.72 µM); MIC90 (Gardnerella vaginalis [10]): 2 µg/mL (≈ 3.72 µM); MIC (Candida albicans [11]): 0.25 µg/mL (≈ 0.465 µM); MIC90 (Candida [12]): 2 µg/mL (≈ 3.72 µM); MIC (Trichomonas vaginalis [13]): 1 µg/mL (≈ 1.86 µM); MIC50 (Gardnerella vaginalis [14]): 1 µg/mL (≈ 1.86 µM); MIC (Nakaseomyces glabratus): 128 µg/mL (≈ 238 µM); MIC (Candida tropicalis): 64 µg/mL (≈ 119 µM)
CCNc1cc(O)c2c(c1O)C(=O)C1=C(CC3(CC(O)c4cc5cc(C(=O)OC)oc(=O)c5c(O)c4O3)O1)C2=O (centres undefined) | 0.06 (≈ 0.109 µM) | 0.06 (≈ 0.109 µM) | 0.06 (≈ 0.109 µM) | > 128 | 0.06 (≈ 0.109 µM) | > 128 | > 128 | 0.06 (≈ 0.109 µM) | 1 (≈ 1.81 µM) | 0.06 (≈ 0.109 µM) | 2 (≈ 3.63 µM) | 0.06 (≈ 0.109 µM) | 0.06 (≈ 0.109 µM) | 0.06 (≈ 0.109 µM) | 0.06 (≈ 0.109 µM) | 0.06 (≈ 0.109 µM) | MIC50 (Candida [9]): 2 µg/mL (≈ 3.63 µM); MIC90 (Gardnerella vaginalis [10]): 2 µg/mL (≈ 3.63 µM); MIC (Candida albicans [11]): 0.25 µg/mL (≈ 0.453 µM); MIC90 (Candida [12]): 4 µg/mL (≈ 7.25 µM); MIC (Trichomonas vaginalis [13]): 8 µg/mL (≈ 14.5 µM); MIC50 (Gardnerella vaginalis [14]): 2 µg/mL (≈ 3.63 µM); MIC (Nakaseomyces glabratus): 32 µg/mL (≈ 58 µM); MIC (Candida tropicalis): 64 µg/mL (≈ 116 µM)
Cc1ncc([N+](=O)[O-])n1CCO [METRONIDAZOLE] | – | – | – | – | – | – | – | – | – | – | – | – | – | – | – | – | MIC (Trichomonas vaginalis [15]): 0.25 µg/mL (≈ 1.46 µM)
